These results are taken from ChEMBL document CHEMBL4052812, “Imidazo[1,2-α]pyridines possess adenosine A1 receptor affinity for the potential treatment of cognition in neurological disorders” (Bioorg Med Chem Lett, 2017).

A word on the inhibition: it is the percentage by which the read-out fell short of the control. The Ki is a measure of affinity in units of concentration, obtained from inhibition or displacement.

Assay [1] has as its target Adenosine receptor A2a (Rattus norvegicus) (UniProt P30543). As to the kind of experiment: (§1) Displacement of [3H]-NECA from A2A receptor in rat striatal membrane in presence of A1 receptor agonist N6-cyclopentyladenosine. The arrangement: concentration or dose not given beside the values. Type of assay: cell membranes. Conditions: Striatum, concentration not given here. In a few lines:
(§2)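 Competition binding against [3H]NECA (Kd 15.3 nM) on rat striatal membranes, with the A1 agonist CPA present to suppress A1 binding. Nonspecific binding set with 100 µM CPA. Eight concentrations from 0 to 100 µM. Ki from the IC50 of a sigmoidal fit, in triplicate, mean ± SEM. Otherwise percent displacement at 100 µM.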
In general terms: Loss of bound radioactivity is the signal in a displacement assay; it reports binding, not function.

Another assay addresses Adenosine receptor A2a (Rattus norvegicus, UniProt P30543). The description is as §1. Type of assay: cell membranes, Striatum. Summed up: as §2
Assay [2] addresses T1, Adenosine receptor A1 (Rattus norvegicus, UniProt P25099).
T1 sequence (P25099 whole entry): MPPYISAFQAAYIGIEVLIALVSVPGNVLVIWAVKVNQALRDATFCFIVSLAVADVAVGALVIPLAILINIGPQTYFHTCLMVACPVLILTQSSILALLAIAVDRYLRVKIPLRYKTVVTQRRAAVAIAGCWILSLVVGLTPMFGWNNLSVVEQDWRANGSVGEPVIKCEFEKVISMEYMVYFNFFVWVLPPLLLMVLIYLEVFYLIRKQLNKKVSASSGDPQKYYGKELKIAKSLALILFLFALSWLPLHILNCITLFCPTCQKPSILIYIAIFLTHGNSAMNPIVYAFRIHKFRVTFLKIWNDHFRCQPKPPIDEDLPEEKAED
Briefly: (§3) Displacement of [3H]-DPCPX from A1 receptor in rat whole brain membrane. Type of assay: cell membranes. In a few lines: (§4)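 Competition binding against [3H]DPCPX (Kd 0.36 nM) on rat whole brain membranes. Nonspecific binding set with 100 µM CPA. Eight test concentrations from 0 to 100 µM. IC50 from a sigmoidal fit of specific binding against log concentration, converted to Ki. Run in triplicate, mean ± SEM. Where no full curve was obtained, percent displacement of radioligand at 100 µM is given.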

Assay [3] addresses T2, Adenosine receptor A1 (Rattus norvegicus) (UniProt P25099).
T2 sequence (whole entry): T1 sequence (P25099 whole entry)
Described as §3. Type of assay: cell membranes. The arrangement: concentration or dose not given beside the values. Conditions: concentration not given here. In a few lines:
as §4

Assay [4] can be described thus: Displacement of [3H]CGS21680 from A2A receptor in bovine striatal membrane. Type of assay: cell membranes, Bos taurus, Striatum.
For assay [5], the target named is T3, Adenosine receptor A1 (Homo sapiens) (UniProt P30542).
T3 sequence (whole entry): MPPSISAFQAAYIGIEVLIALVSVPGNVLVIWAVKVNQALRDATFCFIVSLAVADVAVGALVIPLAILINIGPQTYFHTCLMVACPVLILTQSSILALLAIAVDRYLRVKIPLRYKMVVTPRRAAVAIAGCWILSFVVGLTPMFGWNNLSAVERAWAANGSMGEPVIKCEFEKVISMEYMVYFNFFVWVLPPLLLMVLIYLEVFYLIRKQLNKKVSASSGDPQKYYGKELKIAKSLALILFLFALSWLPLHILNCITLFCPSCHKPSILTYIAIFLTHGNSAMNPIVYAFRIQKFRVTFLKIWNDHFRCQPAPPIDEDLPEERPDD
Briefly: Displacement of [3H]-DPCPX from recombinant human A1 receptor expressed in CHOK1 cells at 100 uM measured after 30 mins by liquid scintillation counting method relative to control. The class given is cell-based.

Assay [6] deals with T2, Adenosine receptor A1 (Rattus norvegicus). As to the kind of experiment: Ratio of Ki for adenosine receptor A1 in rat brain membrane in presence of GTP to Ki for adenosine receptor A1 in rat brain membrane in absence of GTP. The class given is cell membranes. Summed up:
(§5)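 GTP shift test on rat whole brain membranes. [3H]DPCPX binding is run without GTP and with 100 µM GTP added. Ki is taken from a sigmoidal competition curve in each condition, in triplicate. The shift is Ki with GTP divided by Ki without GTP.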

For assay [7], the target named is T1, Adenosine receptor A1. As to the kind of experiment: Displacement of [3H]-DPCPX from A1 receptor in rat whole brain membrane assessed as effect on GTP shift in presence of 100 uM GTP. The class given is cell membranes. In a few lines:
as §5

Sequence of Adenosine receptor A2a (Rattus norvegicus) (P30543 whole entry): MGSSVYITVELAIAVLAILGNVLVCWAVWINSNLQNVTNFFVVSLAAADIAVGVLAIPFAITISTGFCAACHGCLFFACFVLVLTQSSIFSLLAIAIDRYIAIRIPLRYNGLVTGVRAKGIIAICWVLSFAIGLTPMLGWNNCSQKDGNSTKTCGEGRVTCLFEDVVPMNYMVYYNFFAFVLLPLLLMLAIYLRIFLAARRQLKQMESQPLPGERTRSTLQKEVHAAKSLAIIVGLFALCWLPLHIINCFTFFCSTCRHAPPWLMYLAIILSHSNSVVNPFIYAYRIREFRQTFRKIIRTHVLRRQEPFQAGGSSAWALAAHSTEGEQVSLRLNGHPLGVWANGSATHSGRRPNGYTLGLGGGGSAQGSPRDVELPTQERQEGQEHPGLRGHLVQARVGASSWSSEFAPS
Sequence of Adenosine receptor A2a (P30543 whole entry): as above

On to `c1ccn2ccnc2c1`, for which the inhibition in assay [1] turned out to be 75%; in assay [3] it was 100%. The Ki on Adenosine receptor A2a and on Adenosine receptor A1 [2] was above 100 µM in each case.
`Oc1ccc(-c2cn3ccccc3n2)cc1`: the inhibition in assay [1] came to 85%; in assay [3], 47%. The inhibition constant Ki at Adenosine receptor A2a and on Adenosine receptor A1 [2] was above 100 µM in each case.
`COc1ccc(-c2cn3ccccc3n2)cc1`: the inhibition in assay [1] was found to be 61%; in assay [3] it was 76%. The inhibition constant (Ki) on Adenosine receptor A2a and on Adenosine receptor A1 [2] was above 100 µM throughout.
The compound `CC(=O)CNc1nc(-c2ccccc2)nc2nc(C)cn12` showed a Ki in assay [4] above 10 µM.
Take `O=C(Nc1nc(-c2ccccc2)nc2nc(-c3ccccc3)cn12)C1CCCC1`: in assay [4], the affinity, expressed as Ki, was 2.5 µM.
Turning to `Fc1ccc(-c2nc3ccccn3c2NC2CCCCC2)cc1`, the inhibition in assay [1] stood at 90%; in assay [3], 63%. For the same compound, the Ki on Adenosine receptor A2a and on Adenosine receptor A1 [2] was above 100 µM throughout.
`Brc1ccc(-c2nc3ccccn3c2NC2CCCCC2)cc1`: the inhibition in assay [1] amounted to 54%. The inhibition constant (Ki) on Adenosine receptor A2a was above 100 µM; at Adenosine receptor A1 [2] it was 3.9 µM.
On to `O=[N+]([O-])c1ccc(-c2nc3ccccn3c2NC2CCCCC2)cc1`, for which the inhibition in assay [1] was 69%; in assay [3], 99%. Also, the Ki at Adenosine receptor A2a and at Adenosine receptor A1 [2] was above 100 µM in each case.
Regarding `Brc1ccc(-c2cn3ccccc3n2)cc1`, the inhibition amounted to 87% in assay [1] and 86% in assay [3]. The Ki at Adenosine receptor A2a and on Adenosine receptor A1 [2] was above 100 µM in each case.
On to `c1ccc(-c2nc3ccccn3c2NC2CCCCC2)cc1`, for which the inhibition worked out at 77% in assay [1] and 57% in assay [3]. In addition, the Ki on Adenosine receptor A2a and at Adenosine receptor A1 [2] was above 100 µM each time.
Take `Nc1c(-c2ccccc2)nc2ccccn12`: the inhibition in assay [1] turned out to be 86%; in assay [3], 52%. The Ki on Adenosine receptor A2a and on Adenosine receptor A1 [2] was above 100 µM throughout.
Compound `CC(=O)Nc1nc(-c2ccccc2)nc2nc(C)cn12` showed a Ki in assay [4] above 10 µM.
`Clc1ccc(-c2nc3ccccn3c2NC2CCCCC2)cc1`: the inhibition in assay [1] is 64%; in assay [3], 61%. Further, the inhibitory constant (Ki) on Adenosine receptor A2a and at Adenosine receptor A1 [2] was above 100 µM each time.
Consider `Oc1ccc(-c2nc3ccccn3c2NC2CCCCC2)cc1`, for which the inhibition in assay [1] came to 27%. The inhibition constant Ki is above 100 µM on Adenosine receptor A2a and 5.53 µM at Adenosine receptor A1 [2].
As for `c1ccc(CNc2c(-c3ccccc3)nc3ccccn23)cc1`, the inhibition in assay [5] was found to be 89%.
On to `Cc1ccc(-c2nc3ccccn3c2NC2CCCCC2)cc1`, for which the inhibition in assay [1] amounted to 83%. Moreover, the Ki at Adenosine receptor A2a was above 100 µM; at Adenosine receptor A1 [2], 2.06 µM; on Adenosine receptor A1 [7], 2 µM. Besides, the Ratio Ki in assay [6] amounted to 0.97.
With `FC(F)(F)c1ccc(-c2nc3ccccn3c2NC2CCCCC2)cc1`, the inhibition in assay [1] came out at 74%; in assay [3] it was 76%. For the same compound, the Ki at Adenosine receptor A2a and on Adenosine receptor A1 [2] was above 100 µM throughout.
Consider `c1ccc(-c2cn3ccccc3n2)cc1`, for which the inhibition is 52% in assay [1] and 49% in assay [3]. The Ki at Adenosine receptor A2a and at Adenosine receptor A1 [2] was above 100 µM throughout.
For `COc1ccc(-c2nc3ccccn3c2NC2CCCCC2)cc1`, in assay [1], the inhibition turned out to be 55%. The inhibition constant Ki at Adenosine receptor A2a was above 100 µM; on Adenosine receptor A1 [2], 7.61 µM.
